Data set [1] is described as follows: AUC (0 to 24 hrs) in Balb/c mouse at 2 mg/kg, sc administered as single dose using MC/EtOH formulation by LC-MS/MS analysis. In kind it is ADME, organism-based. More on the design: dose 2 mg/kg, time < 24 hr, route subcutaneous. Conditions: in vivo. Put shortly:
(§1)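 Female Balb/c mice, fasted 8 h with free water, given a single dose in 0.1 mL vehicle: EO-33 dissolved in EtOH, then aqueous 0.4% methylcellulose added to a final 8% EtOH. Sacrificed under isoflurane at 1, 3, 7, 12 and 24 h (2–3 mice/group). Cardiac blood collected into K-EDTA and plasma stored at −80 °C. LC-MS/MS on 100 µL plasma. AUC0-24h taken from the five time points.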

Data set [2] is described as follows: AUC (0 to 24 hrs) in Balb/c mouse at 30 mg/kg, po administered via gavage as single dose using MC/EtOH formulation by LC-MS/MS analysis. In kind it is ADME, organism-based. More on the design: time < 24 hr, dose 30 mg/kg, route oral. The conditions noted are these: in vivo. Put shortly:
as §1

A short description of data set [3]: Plasma concentration in Balb/c mouse at 30 mg/kg, sc administered as single dose using PG/DMSO formulation measured after 7 hrs by LC-MS/MS analysis. The data set is classed as ADME, organism-based. Put shortly:
(§2)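 Female Balb/c mice, fasted 8 h, given a single dose in 0.1 mL of PG or sunflower oil holding a final 8% DMSO. Sacrificed under isoflurane at 7 h (2–3 mice/group). Cardiac blood collected into K-EDTA and plasma analysed by LC-MS/MS.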

Data set [4] is described as follows: Plasma concentration in Balb/c mouse at 30 mg/kg, po administered via gavage as single dose using MC/EtOH formulation measured after 12 hrs by LC-MS/MS analysis. The data set is classed as ADME, organism-based. Put shortly: as §1
A short description of data set [5]: Toxicity in nu/nu Br athymic mouse xenografted with human […]-stimulated MCF7 cells assessed as effect on liver at 30 mg/kg, sc administered 6 days per week for […] using MC/EtOH formulation measured 3 hrs post-last dose by necropsy analysis. The data set is classed as organism-based. The conditions noted are these: in vivo. Put shortly:
(§3)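 MCF-7 cells (grown in DME-F12 with 5% FBS and 1 nM estradiol) inoculated SC at 4.1 x 10^6 cells in 30% Matrigel into both flanks of bilaterally ovariectomized nude mice, three days after surgery; E2S 50 µg/mouse SC three times weekly. Test agent SC 6 days/week in 0.1 mL MC:EtOH (92:8) for 28 days; vehicle-only controls. Mice weighed and killed 3 h after last dose; livers removed.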
In general terms: Xenograft models place foreign cells or tissue in a host animal.

Data set [6] can be described thus: Plasma concentration in Balb/c mouse at 30 mg/kg, sc administered as single dose using MC/EtOH formulation measured after 24 hrs by LC-MS/MS analysis. The data set is classed as ADME, organism-based. Put shortly:
as §1

The subject of data set [7] is Mus musculus. Kind of data set: Ex vivo inhibition of STS in ovariectomized Balb/c mouse liver homogenates assessed as reduction in transformation of [3H]-E1S into [3H]-E1 at 30 mg/kg, sc administered twice daily starting from day 2 to day 10 using MC/EtOH formulation and E1S addition on day 5 to 10 measured on day 11 by liquid scintillation counting method relative to control. In kind it is functional. Put shortly:
(§4)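 Livers collected on day 11 from the OVX Balb/c uterotrophic protocol and homogenized in cold pH 7.4 phosphate buffer with protease inhibitors. 2000 g supernatant, 100 or 500 µg protein, incubated with [3H]-E1S/E1S (final 1 µM) in PBS for 2 h at 37 °C. Xylene extraction, then scintillation counting of both phases. Result given as % E1 formed. Triplicate.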

The nature of data set [8]: Plasma concentration in Balb/c mouse at 2 mg/kg, sc administered as single dose using MC/EtOH formulation measured after 3 hrs by LC-MS/MS analysis. In kind it is ADME, organism-based. Put shortly:
as §1

The nature of data set [9]: Toxicity in nu/nu Br athymic mouse xenografted with human […] MCF7 cells assessed as effect on body weight at 30 mg/kg, sc administered 6 days per week for […] using MC/EtOH formulation measured 3 hrs post-last dose. Conditions: in vivo. The data set is classed as organism-based. Put shortly:
as §3

Data set [10] in a line: Plasma concentration in Balb/c mouse at 30 mg/kg, sc administered as single dose using MC/EtOH formulation measured at 1 hr by LC-MS/MS analysis. In kind it is ADME, organism-based. Put shortly: as §1
The test system of data set [11] is Mus musculus. Kind of data set: Osteogenic activity in ovariectomized-induced C57BL/6 mouse model of osteoporosis assessed as recovery of tibia calcium content at 30 mg/kg, sc administered 6 days per week for 70 days using MC/EtOH formulation by Triple Quad ICP-MS analysis relative to control. The data set is classed as functional. Put shortly: (§5)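 Female C57BL/6 mice (63–70 days) ovariectomized under isoflurane; sham controls kept. 8/group, dosed SC in 0.1 mL MC:EtOH (92:8) for 70 days. Tibias excised and weighed (mg/g body weight). Calcium measured by ICP-MS after calcination at 600 °C for 6 h and HNO3 microwave digestion; expressed as mg/g tibia.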

Data set [12] is described as follows: Plasma concentration in Balb/c mouse at 10 mg/kg, sc administered as single dose using MC/EtOH formulation measured at 1 hr by LC-MS/MS analysis. In kind it is ADME, organism-based. Put shortly:
as §1

Data set [13] can be described thus: Toxicity in nu/nu Br athymic mouse xenografted with human […]-stimulated MCF7 cells assessed as effect on kidneys at 30 mg/kg, sc administered 6 days per week […] using MC/EtOH formulation measured 3 hrs post-last dose by necropsy analysis. The data set is classed as organism-based. The conditions noted are these: in vivo. Put shortly:
as §3

Data set [14] relates to Mus musculus. Kind of data set: Ex vivo inhibition of STS in ovariectomized Balb/c mouse liver homogenates assessed as reduction in transformation of [3H]-E1S into [3H]-E1 at 15 mg/kg, sc administered twice daily starting from day 2 to day 10 using MC/EtOH formulation and E1S addition on day 5 to 10 measured on day 11 by liquid scintillation counting method relative to control. In kind it is functional. Put shortly:
as §4

The nature of data set [15]: AUC (0 to 24 hrs) in Balb/c mouse at 10 mg/kg, sc administered as single dose using MC/EtOH formulation by LC-MS/MS analysis. The data set is classed as ADME, organism-based. More on the design: dose 10 mg/kg, time < 24 hr, route subcutaneous. The conditions noted are these: in vivo. Put shortly: as §1
Data set [16] relates to Mus musculus. Kind of data set: In vivo inhibition of STS in sc-dosed ovariectomized Balb/c mouse assessed as reduction in E1S-stimulated uterus weight administered twice daily starting from day 2 to day 10 using MC/EtOH formulation and E1S addition on day 5 to 10 measured on day 11. In kind it is functional, organism-based. Put shortly:
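Female Balb/c mice (15–20 g) ovariectomized under isoflurane, 5/group. Inhibitor given SC in 0.1 mL MC:EtOH (92:8) on days 2–10. E1S (2 µg/mouse, BID) or E1 (0.06 µg/mouse, ID) given SC on days 5–10. Vehicle controls included. Uterus dissected and weighed on day 11. Means ± SEM.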

Data set [17] in a line: Plasma concentration in Balb/c mouse at 30 mg/kg, po administered via gavage as single dose using SO/DMSO formulation measured after 7 hrs by LC-MS/MS analysis. In kind it is ADME, organism-based. Put shortly: as §2
A short description of data set [18]: AUC (0 to 24 hrs) in Balb/c mouse assessed as (4-(((furan-2-ylmethyl)((5-methylthiophen-2-yl)methyl)amino)methyl)phenyl)(7-hydroxy-3,4-dihydroisoquinolin-2(1H)-yl)methanone level at 30 mg/kg, po administered via gavage as single dose using MC/EtOH formulation by LC-MS/MS analysis. In kind it is ADME, organism-based. More on the design: dose 30 mg/kg, time < 24 hr, route oral. Conditions: in vivo.

For another data set, the system named is MCF7. Kind of data set: Antitumor activity against human MCF7 cells xenografted in nu/nu Br athymic mouse assessed as effect on […]-stimulated tumor growth by measuring tumor size at 30 mg/kg, sc administered 6 days per week for […] using MC/EtOH formulation measured post-last dose (reference value: 171 %). The data set is classed as functional.
The test system of data set [19] is Mus musculus. The data set is described as follows: Osteogenic activity in ovariectomized-induced C57BL/6 mouse model of osteoporosis assessed as recovery of tibia weight at 30 mg/kg, sc administered 6 days per week for 70 days using MC/EtOH formulation relative to control. The data set is classed as functional. Put shortly:
as §5

Regarding `Cc1ccc(CN(Cc2ccc(C(=O)N3CCc4ccc(OS(N)(=O)=O)cc4C3)cc2)Cc2ccco2)s1`, the AUC(0-t) (commonly the area under the concentration-time curve up to a stated or last time point) at 24 h in data set [1] is 1130 ng·h/mL; in data set [2] it was 878 ng·h/mL; in [15], 5200 ng·h/mL. The concentration at 7 h was 381 ng/mL in [3] and 49 ng/mL in data set [17]. The same compound showed a concentration at 12 h in data set [4] of 3 ng/mL. Further, the Activity entry in data set [5] was “Non-Toxic”; in data set [9], “Non-Toxic”; in the data set with Mus musculus [11], 71%; in data set [13], “Non-Toxic”; with MCF7, 72%; with Mus musculus [19], 100%. Further, in data set [6], the concentration at 24 h came out at 13 ng/mL. Further, the inhibition in vivo (usually the share of the control response that was lost under treatment) at 30 mg/kg in the data set with Mus musculus [7] is 81%. Also, the concentration at 3 h in data set [8] stood at 33 ng/mL. Besides, the concentration at 1 h in data set [10] and in [12] was 2600 ng/mL in each case. Also, the inhibition in vivo at 15 mg/kg with Mus musculus [14] came out at 71%. In addition, the inhibition entry with Mus musculus [16] is “Dose-dependent effect”. Further, the AUC – broadly, the area under the concentration-time curve, a measure of exposure – in data set [18] stood at 10 ng·h/mL.

Source of the values: ChEMBL document CHEMBL4396876, “Antisulfatase, Osteogenic, and Anticancer Activities of Steroid Sulfatase Inhibitor EO-33 in Mice” (J Med Chem, 2019).
